Converted amounts (≈) assume the structure as drawn. The source made the active and inactive calls. The calls are words filed in the database; no cut-off is given here.
How the values were obtained:
Liver microsomes = assay: Metabolic stability in rat liver microsomes after 30 mins; type: ADME, Microsome; conditions: 0.5 h
In short: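 Turnover by rodent liver microsomes measured as percent turnover after 30 min.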

Rattus norvegicus = assay: Reversal of haloperidol-induced hypolocomotion in Sprague-Dawley rat assessed as time spent for locomotor activity at 30 mg/kg, po administered 120 mins prior and measured for 60 mins; type: functional, organism-based; parameters: dose 30 mg/kg
Adenosine receptor A2b = target: T1, Adenosine receptor A2b (Homo sapiens, UniProt P29275); assay: Displacement of radioligand from human recombinant adenosine A2B receptor at 21 degC after 60 mins by cell-based microplate scintillation counting
T1 sequence (P29275 whole entry): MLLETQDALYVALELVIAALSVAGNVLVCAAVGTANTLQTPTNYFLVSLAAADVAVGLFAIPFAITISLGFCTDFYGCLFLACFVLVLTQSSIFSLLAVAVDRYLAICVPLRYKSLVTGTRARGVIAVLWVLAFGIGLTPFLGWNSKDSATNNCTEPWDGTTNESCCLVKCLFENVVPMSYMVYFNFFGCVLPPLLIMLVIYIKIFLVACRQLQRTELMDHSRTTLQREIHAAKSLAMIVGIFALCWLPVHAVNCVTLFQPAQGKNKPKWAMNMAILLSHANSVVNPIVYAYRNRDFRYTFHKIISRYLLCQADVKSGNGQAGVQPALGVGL

[1] = Aqueous solubility in phosphate buffered saline; type: physicochemical
Adenosine receptor A3 = target: T2, Adenosine receptor A3 (Homo sapiens, UniProt P0DMS8); assay: Displacement of radioligand from human recombinant adenosine A3 receptor at 21 degC after 60 mins by cell-based microplate scintillation counting
T2 sequence (P0DMS8 whole entry): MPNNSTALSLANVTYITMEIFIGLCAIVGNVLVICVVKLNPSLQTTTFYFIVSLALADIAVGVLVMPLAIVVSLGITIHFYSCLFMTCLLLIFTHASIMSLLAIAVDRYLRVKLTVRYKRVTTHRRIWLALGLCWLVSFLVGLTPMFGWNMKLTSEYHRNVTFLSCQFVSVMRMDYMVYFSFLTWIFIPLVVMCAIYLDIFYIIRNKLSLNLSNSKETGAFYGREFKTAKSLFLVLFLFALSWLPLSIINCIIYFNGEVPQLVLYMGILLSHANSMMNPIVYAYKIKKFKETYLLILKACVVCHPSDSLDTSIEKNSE

Adenosine receptor A2a = Adenosine receptor A2a (Homo sapiens, UniProt P29274); assay: Displacement of radioligand from human recombinant adenosine A2A receptor at 21 degC after 90 mins by cell-based microplate scintillation counting
Adenosine receptor A1 = target: T3, Adenosine receptor A1 (Homo sapiens, UniProt P30542); assay: Displacement of radioligand from human recombinant adenosine A1 receptor at 21 degC after 90 mins by cell-based microplate scintillation counting
T3 sequence (P30542 whole entry): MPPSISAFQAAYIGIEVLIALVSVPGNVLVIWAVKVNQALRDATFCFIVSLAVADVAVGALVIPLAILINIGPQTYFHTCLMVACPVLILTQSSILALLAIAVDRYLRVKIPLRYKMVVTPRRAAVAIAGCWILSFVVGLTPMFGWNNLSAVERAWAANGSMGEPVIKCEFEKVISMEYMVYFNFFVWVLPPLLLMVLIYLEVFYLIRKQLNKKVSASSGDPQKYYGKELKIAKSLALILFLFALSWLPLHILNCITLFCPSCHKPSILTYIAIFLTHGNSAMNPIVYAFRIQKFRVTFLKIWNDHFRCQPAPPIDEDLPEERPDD

Mus musculus = assay: Reversal of haloperidol-induced hypolocomotion in TO mouse assessed as time spent for locomotor activity at 30 mg/kg, po administered 15 mins prior and measured for 60 mins; type: functional, organism-based; parameters: dose 30 mg/kg

Adenosine receptor A2a, sequence (P29274 whole entry): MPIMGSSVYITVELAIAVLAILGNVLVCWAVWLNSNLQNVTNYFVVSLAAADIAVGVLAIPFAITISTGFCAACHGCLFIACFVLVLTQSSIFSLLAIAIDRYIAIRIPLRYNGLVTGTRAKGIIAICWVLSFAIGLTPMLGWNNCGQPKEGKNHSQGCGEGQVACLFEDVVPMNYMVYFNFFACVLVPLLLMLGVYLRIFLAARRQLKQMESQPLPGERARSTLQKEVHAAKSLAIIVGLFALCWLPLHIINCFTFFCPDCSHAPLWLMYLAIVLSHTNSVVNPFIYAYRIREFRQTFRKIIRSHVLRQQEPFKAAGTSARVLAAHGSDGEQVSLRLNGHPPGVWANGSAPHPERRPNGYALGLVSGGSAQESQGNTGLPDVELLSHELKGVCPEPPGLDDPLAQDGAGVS

| SMILES | Stability (Liver microsomes) | Ki (Adenosine receptor A2b) [nM] | solubility [1] [µM] | Ki (Adenosine receptor A3) [nM] | Ki (Adenosine receptor A2a) [nM] | Ki (Adenosine receptor A1) [nM] | Activity (Rattus norvegicus) | Activity (Mus musculus) |
| --- | --- | --- | --- | --- | --- | --- | --- | --- |
| N#Cc1ccc(Cn2nnc3c(-c4ccco4)nc(N)nc32)cc1 | Stable | 885 | 30 (≈ 9.52 µg/mL) | 1050 | 73 | 738 | inactive | inactive |
| Cc1ccccc1Cn1nnc2c(-c3ccco3)nc(N)nc21 | Stable | 282 | 30 (≈ 9.19 µg/mL) | 341 | 3 | 183 | inactive | inactive |
| Nc1nc(-c2cc[nH]n2)c2nnn(Cc3ccccc3F)c2n1 | Stable | 1780 | 30 (≈ 9.31 µg/mL) | 1290 | 239 | 1660 | inactive | inactive |
| Nc1nc(-c2ccco2)c2nnn(CC3CCCCC3)c2n1 | – | 634 | – | 1140 | 8.5 | 230 | – | – |
| Nc1nc(-c2nccs2)c2nnn(Cc3ccccc3F)c2n1 | – | 271 | 30 (≈ 9.82 µg/mL) | 2200 | 8.5 | 553 | inactive | inactive |
| Nc1nc(-c2cnn[nH]2)c2nnn(Cc3ccccc3F)c2n1 | Stable | 1290 | 30 (≈ 9.34 µg/mL) | 2810 | 400 | 2960 | inactive | inactive |
| Nc1nc(-c2ccco2)c2nnn(Cc3ccccc3[N+](=O)[O-])c2n1 | – | 383 | – | 168 | 6.6 | 400 | – | – |
| Nc1nc(-c2ncco2)c2nnn(Cc3ccccc3F)c2n1 | – | 836 | – | 2110 | 41 | 599 | – | – |
| Nc1nc(-c2ccco2)c2nnn(Cc3cnccn3)c2n1 | – | 1140 | – | 2220 | 122 | 1170 | – | – |
| Nc1nc(-c2ccco2)c2nnn(Cc3ccco3)c2n1 | – | 192 | – | 240 | 8.8 | 77 | – | – |
| Nc1nc(-c2ccco2)c2nnn(Cc3ccc4[nH]nnc4c3)c2n1 | – | 134 | – | 3010 | 11.9 | 291 | – | – |
| COc1ccccc1Cn1nnc2c(-c3ccco3)nc(N)nc21 | – | 741 | – | 340 | 5.4 | 319 | – | – |
| CC(=O)Nc1ccc(Cn2nnc3c(-c4ccco4)nc(N)nc32)cc1 | – | 443 | – | 2380 | 116 | 2530 | – | – |
| Nc1ccc(Cn2nnc3c(-c4ccco4)nc(N)nc32)c(F)c1 | – | 23 | – | 685 | 3.5 | 190 | – | – |
| Nc1nc(-c2ccco2)c2nnn(Cc3ccc4[nH]ccc4c3)c2n1 | – | 59 | – | 606 | 1.1 | 27 | – | – |
| Nc1nc(-c2cncs2)c2nnn(Cc3ccccc3F)c2n1 | – | 423 | – | 1780 | 31 | 894 | – | – |
| Nc1nc(-c2ccco2)c2nnn(Cc3ccc4[nH]ncc4c3)c2n1 | – | 206 | – | 2430 | 8.6 | 190 | – | – |
| Nc1nc(-c2cccs2)c2nnn(Cc3ccccc3F)c2n1 | – | 248 | – | 871 | 8.2 | 154 | – | – |
| Cc1cnc(-c2nc(N)nc3c2nnn3Cc2ccccc2F)s1 | – | 199 | – | 338 | 8.5 | 86 | – | – |
| Nc1nc(-c2ccco2)c2nn[nH]c2n1 | Stable | – | 30 (≈ 6.07 µg/mL) | – | 194 | 3620 | inactive | inactive |
| Cc1csc(-c2nc(N)nc3c2nnn3Cc2ccccc2F)n1 | – | 53 | – | 1260 | 2.2 | 203 | – | – |

The next lines start with results.

| Stability (Liver microsomes) | Ki (Adenosine receptor A2b) [nM] | solubility [1] [µM] | Ki (Adenosine receptor A3) [nM] | Ki (Adenosine receptor A2a) [nM] | Ki (Adenosine receptor A1) [nM] | SMILES | Activity (Rattus norvegicus) | Activity (Mus musculus) |
| --- | --- | --- | --- | --- | --- | --- | --- | --- |
| Stable | 122 | 30 (≈ 8.77 µg/mL) | 285 | 1.9 | 83 | Nc1nc(-c2ccco2)c2nnn(Cc3ccccc3)c2n1 | inactive | inactive |
| – | 10 | – | 491 | 4 | 314 | Nc1nc(-c2ccco2)c2nnn(Cc3cccc(O)c3)c2n1 | – | – |
| Stable | 593 | 30 (≈ 11.3 µg/mL) | 530 | 10.8 | 733 | CC(C)NC(=O)c1cccc(Cn2nnc3c(-c4ccco4)nc(N)nc32)c1 | inactive | inactive |
| – | 2110 | – | 3810 | 832 | 4140 | Nc1nc(-c2ccco2)c2nnn(Cc3cccc(C(=O)O)c3)c2n1 | – | – |
| – | 24 | – | 203 | 1.9 | 42 | Nc1nc(-c2ccco2)c2nnn(Cc3c(F)cccc3F)c2n1 | – | – |
| – | 79 | – | 619 | 2.3 | 110 | Nc1nc(-c2ccco2)c2nnn(Cc3cccc(F)c3F)c2n1 | – | – |
| – | 643 | – | 563 | 1.8 | 77 | COc1cccc(Cn2nnc3c(-c4ccco4)nc(N)nc32)c1 | – | – |
| – | 259 | – | 736 | 2.2 | 100 | Nc1nc(-c2ccco2)c2nnn(Cc3cccc(C(F)(F)F)c3)c2n1 | – | – |
| – | 43 | – | 1070 | 0.7 | 120 | Nc1nc(-c2ccco2)c2nnn(Cc3ccc(N)c(F)c3)c2n1 | – | – |
| Stable | 646 | 30 (≈ 10.1 µg/mL) | 844 | 3.7 | 231 | Nc1nc(-c2ccco2)c2nnn(Cc3cccc([N+](=O)[O-])c3)c2n1 | inactive | inactive |
| Stable | 907 | 30 (≈ 10.5 µg/mL) | 1170 | 4.1 | 105 | COC(=O)c1cccc(Cn2nnc3c(-c4ccco4)nc(N)nc32)c1 | – | – |
| Stable | 109 | 30 (≈ 9.31 µg/mL) | 440 | 2.7 | 105 | Nc1nc(-c2ccco2)c2nnn(Cc3ccccc3F)c2n1 | inactive | inactive |
| – | 630 | – | 693 | 3.9 | 132 | N#Cc1cccc(Cn2nnc3c(-c4ccco4)nc(N)nc32)c1 | – | – |
| – | 84 | – | 1360 | 1.6 | 249 | Nc1nc(-c2ccco2)c2nnn(Cc3ccc(N)c(O)c3)c2n1 | – | – |
| – | 916 | – | > 10000 | 241 | 4910 | NCc1ccc(Cn2nnc3c(-c4ccco4)nc(N)nc32)cc1 | – | – |
| – | 128 | – | 450 | 2.2 | 98 | Nc1nc(-c2ccco2)c2nnn(Cc3cc(F)ccc3F)c2n1 | – | – |
| – | 160 | – | 269 | 2.3 | 76 | Nc1nc(-c2ccco2)c2nnn(Cc3cccc(Cl)c3)c2n1 | – | – |
| – | 254 | – | 360 | 3 | 45 | Cc1cccc(Cn2nnc3c(-c4ccco4)nc(N)nc32)c1 | – | – |

From ChEMBL document CHEMBL1139344, “Antagonists of the human A(2A) adenosine receptor. 4. Design, synthesis, and preclinical evaluation of 7-aryltriazolo[4,5-d]pyrimidines” (J Med Chem, 2009)
